Active and inactive are the calls of the source. The calls are words filed in the database; no cut-off is given here.
Columns and labels:
Nucleic Acid [1] = test: Induction of HIV1 transactivation response element RNA cleavage; format: nucleic-acid assay; conditions: Human immunodeficiency virus 1
Nucleic Acid [2] = test: Binding affinity to HIV1 32-P labeled transactivation response element RNA at compound:RNA ratio of 1:1 after 1 hr by gel mobility shift assay; format: nucleic-acid assay; conditions: Human immunodeficiency virus 1
How it was run: (§1)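 10 nM 32P-labelled 82-nt TAR RNA run-off transcript (T7) incubated with conjugate in 50 mM Tris-HCl pH 7.8, 60 mM KCl, 5 mM MgCl2, 1 h at room temperature. Molar ratios of conjugate to RNA were 0–5.0. Samples were run on native 8% polyacrylamide gel in TBE, 100 V, 4 h, room temperature, then PhosphorImager read-out.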

Nucleic Acid [3] = test: Inhibition of transactivation response element RNA-mediated transcription in HIV1 pseudovirions infected in human CEM cells assessed as reduction in luciferase activity incubated 48 hrs post-infection measured after 72 hrs by reporter gene assay; format: cell-based
How it was run: (§2)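 CEM 12D7 cells (1×10^6 in 1 mL) infected 2 h with VSV-G-pseudotyped NL4-3.Luc.R-E- virions (14 ng p24), washed and cultured. Conjugate added 48 h post-infection. After 76 h, cells lysed and firefly luciferase measured; IC50 calculated. Mean of two independent experiments.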

Nucleic Acid [4] = test: Binding affinity to HIV1 32-P labeled transactivation response element RNA assessed as gel mobility shift at compound:RNA ratio of 0.5:1 after 1 hr by gel mobility shift assay; format: nucleic-acid assay; conditions: Human immunodeficiency virus 1; how it was run: as §1
Nucleic Acid [5] = test: Inhibition of transactivation response element RNA-mediated transcription in HIV1 pseudovirions infected in human CEM cells assessed as reduction in luciferase activity at 800 nM incubated 48 hrs post-infection measured after 72 hrs by reporter gene assay; format: cell-based; conditions: Human immunodeficiency virus 1, CCRF-CEM; how it was run: as §2
Nucleic Acid [6] = test: Inhibition of HIV1 transactivation response element RNA-mediated LTR expression transfected in human CEM cells coexpressing CMV-Tat at 0.1 to 2 uM after 24 hrs by luciferase reporter gene assay; format: cell-based; conditions: Human immunodeficiency virus 1, CCRF-CEM
How it was run: (§3)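 CEM cells (0.5×10^6/well) transfected with pHIV-1 LTR-Luc (2 µg) and pRL-SV40 (500 ng), with or without pCMV-Tat (2 µg). Conjugates added 2 h later, and cells grown in RPMI/10% FBS at 37 °C. At 24 h, dual-luciferase read-out; firefly normalised to Renilla and expressed as % of untreated cells. Mean ± SEM of two independent experiments.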

Nucleic Acid [7] = test: Induction of HIV1 transactivation response element RNA cleavage in presence of metal ion; format: nucleic-acid assay; conditions: Human immunodeficiency virus 1
CCRF-CEM [8] = test: Cytotoxicity against human CEM cells assessed as inhibition of [3H]thymidine incorporation at 0.1 and 0.5 mM after 48 hrs by scintillation counting; format: cell-based
How it was run: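 CEM cells grown with conjugate (0.1 and 0.5 mM, dissolved in DMSO; final DMSO 5%) plus [methyl-3H]thymidine 5 µCi/mL for 48 h. Nucleic acids lysed with 1% NP-40, TCA-precipitated onto glass-fibre filters and scintillation counted. Results given as % of DMSO control, from three independent experiments.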

Nucleic Acid [9] = test: Effect on HIV1 transactivation response element RNA-mediated LTR expression transfected in human CEM cells at 0.1 to 2 uM after 24 hrs by luciferase reporter gene assay; format: cell-based; conditions: Human immunodeficiency virus 1, CCRF-CEM; how it was run: as §3
[10] = Chemical stability of the compound in aqueous HCl solution after 3 days by HPLC analysis; format: physicochemical; conditions: buffer, 72 h
How it was run: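 Conjugate held in 0.1 M aqueous HCl at 37 °C for 3 days. HPLC retention time compared with untreated sample.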

Nucleic Acid [11] = test: Inhibition of HIV1 transactivation response element RNA-mediated LTR expression transfected in human CEM cells coexpressing CMV-Tat at 1 uM after 24 hrs by luciferase reporter gene assay; format: cell-based; conditions: Human immunodeficiency virus 1, CCRF-CEM; how it was run: as §3
Nucleic Acid [12] = test: Inhibition of HIV1 transactivation response element RNA-mediated LTR expression transfected in human CEM cells coexpressing CMV-Tat at 1 and 2 uM after 24 hrs by luciferase reporter gene assay; format: cell-based; conditions: Human immunodeficiency virus 1; CCRF-CEM; how it was run: as §3
CCRF-CEM [13] = test: Cellular uptake in human CEM cells at 2 uM after overnight incubation; format: ADME, cell-based
CCRF-CEM [14] = test: Cellular uptake in human CEM cells at 1 uM after 12 hrs by confocal microscopic analysis; format: ADME, cell-based
How it was run: (§4)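 CEM cells incubated 12 h with FITC-labelled conjugate (0.5 and 1 µM) or with 1 µM FITC-labelled naked PNA. Cells then washed, nuclei DAPI-stained, and imaged by confocal microscopy with FITC read at 488 nm.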

CCRF-CEM [15] = test: Cellular uptake in human CEM cells at 0.2 uM within 14 hrs by FACS analysis; format: ADME, cell-based
How it was run: (§5)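 CEM cells taken in log phase and resuspended at 0.5×10^6 cells/mL in RPMI with 2% FBS, preincubated 30 min at 37 °C. Fluorescein-labelled conjugate added at 50 nM–1 µM and incubated. Cells harvested at 30 min, 3 h and 14 h, washed in PBS and scored for FITC-positive cells by FACScan, with propidium iodide (1 µg/mL) to exclude dead cells.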

CCRF-CEM [16] = test: Cellular uptake in human CEM cells up to 14 hrs by FACS analysis; format: ADME, cell-based; how it was run: as §5
CCRF-CEM [17] = test: Cellular uptake in human CEM cells up to 14 hrs by FACS analysis at 37 degC; format: ADME, cell-based; how it was run: as §5
[18] = Cytotoxicity against human CEM cells assessed as cell viability at 0.2 to 1 uM by propidium iodide-staining based flow cytometric analysis; conditions: CCRF-CEM cells, read-out: Activity
How it was run: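 CEM cells exposed to labelled conjugate at 0.2–1 µM under uptake-assay conditions. Viability scored by propidium iodide exclusion during flow cytometry.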

[19] = Cellular uptake in human Huh7.5 cells at 1 uM after 10 hrs by DAPI/WGA-Rhodamine-staining based confocal microscopic analysis in presence of chloroquine; format: ADME, cell-based; conditions: huh-7, 10 h
How it was run: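 Huh7.5 cells incubated with 1 µM FITC-labelled conjugate, with or without the endosome disruptor chloroquine, for 10 h. Cells then PBS-washed, fixed in 4% paraformaldehyde, stained with WGA-rhodamine (membrane glycoproteins) and DAPI (nuclei), and imaged by confocal microscopy, FITC at 488 nm.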

CCRF-CEM [20] = test: Cellular uptake in human CEM cells up to 14 hrs by FACS analysis at 4 degC; format: ADME, cell-based; how it was run: as §5
CCRF-CEM [21] = test: Cellular uptake in human CEM cells at 0.2 uM within 30 mins by FACS analysis; format: ADME, cell-based; conditions: 0.5 h; how it was run: as §5
CCRF-CEM [22] = test: Cellular uptake in human CEM cells at 0.3 uM within 14 hrs by FACS analysis; format: ADME, cell-based; how it was run: as §5
CCRF-CEM [23] = test: Cellular uptake in human CEM cells at 0.5 uM after 12 hrs by confocal microscopic analysis; format: ADME, cell-based; how it was run: as §4
CCRF-CEM [24] = test: Cellular uptake in human CEM cells at 50 nM to 1 uM by FACS analysis; format: ADME, cell-based; conditions: 0.05 µM, TDE = time-dependent effect; how it was run: as §5
[25] = Human immunodeficiency virus 1, CCRF-CEM

CO[C@H]1O[C@H](CN)[C@@H](OCCCCCC(=O)NCCN(CC(=O)NCCN(CC(=O)NCCN(CC(=O)NCCN(CC(=O)NCCN(CC(=O)NCCN(CC(=O)NCCN(CC(=O)NCCN(CC(=O)NCCN(CC(=O)NCCN(CC(=O)NCCN(CC(=O)NCCN(CC(=O)NCCN(CC(=O)NCCN(CC(=O)NCCN(CC(=O)NCCN(CC(N)=O)C(=O)Cn2cc(C)c(=O)[nH]c2=O)C(=O)Cn2ccc(N)nc2=O)C(=O)Cn2cc(C)c(=O)[nH]c2=O)C(=O)Cn2cnc3c(N)ncnc32)C(=O)Cn2cnc3c(=O)[nH]c(N)nc32)C(=O)Cn2cnc3c(N)ncnc32)C(=O)Cn2ccc(N)nc2=O)C(=O)Cn2cc(C)c(=O)[nH]c2=O)C(=O)Cn2ccc(N)nc2=O)C(=O)Cn2cnc3c(=O)[nH]c(N)nc32)C(=O)Cn2cnc3c(=O)[nH]c(N)nc32)C(=O)Cn2cnc3c(N)ncnc32)C(=O)Cn2ccc(N)nc2=O)C(=O)Cn2ccc(N)nc2=O)C(=O)Cn2ccc(N)nc2=O)C(=O)Cn2cc(C)c(=O)[nH]c2=O)[C@H](O)[C@H]1N
Activity (Nucleic Acid [1]): inactive
Activity (Nucleic Acid [2]): Active
IC50 (Nucleic Acid [3]; [25]): 800 nM
inhibition (Nucleic Acid [3]; [25]): Dose-dependent effect
Activity (Nucleic Acid [4]): 50%
inhibition (Nucleic Acid [5]): 50%
inhibition (Nucleic Acid [6]): Active
Activity (Nucleic Acid [7]): inactive
Activity (CCRF-CEM [8]): Non-toxic
Activity (Nucleic Acid [9]): inactive
Stability [10]: Stable
inhibition (Nucleic Acid [11]): 75%

Cc1cn(CC(=O)N(CCNC(=O)CN(CCNC(=O)CN(CCNC(=O)CN(CCNC(=O)CN(CCNC(=O)CN(CCNC(=O)CN(CCNC(=O)CN(CCNC(=O)CN(CCNC(=O)CN(CCNC(=O)CN(CCNC(=O)CN(CCNC(=O)CN(CCNC(=O)CN(CCNC(=O)CN(CCNC(=O)CN(CCN)C(=O)Cn2cc(C)c(=O)[nH]c2=O)C(=O)Cn2ccc(N)nc2=O)C(=O)Cn2ccc(N)nc2=O)C(=O)Cn2ccc(N)nc2=O)C(=O)Cn2cnc3c(N)ncnc32)C(=O)Cn2cnc3c(=O)[nH]c(N)nc32)C(=O)Cn2cnc3c(=O)[nH]c(N)nc32)C(=O)Cn2ccc(N)nc2=O)C(=O)Cn2cc(C)c(=O)[nH]c2=O)C(=O)Cn2ccc(N)nc2=O)C(=O)Cn2cnc3c(N)ncnc32)C(=O)Cn2cnc3c(=O)[nH]c(N)nc32)C(=O)Cn2cnc3c(N)ncnc32)C(=O)Cn2cc(C)c(=O)[nH]c2=O)C(=O)Cn2ccc(N)nc2=O)CC(N)=O)c(=O)[nH]c1=O
inhibition (Nucleic Acid [12]): inactive

Cc1cn(CC(=O)N(CCNC(=O)CN(CCNC(=O)CN(CCNC(=O)CN(CCNC(=O)CN(CCNC(=O)CN(CCNC(=O)CN(CCNC(=O)CN(CCNC(=O)CN(CCNC(=O)CN(CCNC(=O)CN(CCNC(=O)CN(CCNC(=O)CN(CCNC(=O)CN(CCNC(=O)CN(CCNC(=O)CN(CCNC(=O)CCC(=O)NCCCCCCO[C@@H]2[C@@H](O)[C@H](N)C[C@H](N)[C@H]2O[C@H]2O[C@H](CN)[C@@H](O)[C@H](O)[C@H]2N)C(=O)Cn2cc(C)c(=O)[nH]c2=O)C(=O)Cn2ccc(N)nc2=O)C(=O)Cn2ccc(N)nc2=O)C(=O)Cn2ccc(N)nc2=O)C(=O)Cn2cnc3c(N)ncnc32)C(=O)Cn2cnc3c(=O)[nH]c(N)nc32)C(=O)Cn2cnc3c(=O)[nH]c(N)nc32)C(=O)Cn2ccc(N)nc2=O)C(=O)Cn2cc(C)c(=O)[nH]c2=O)C(=O)Cn2ccc(N)nc2=O)C(=O)Cn2cnc3c(N)ncnc32)C(=O)Cn2cnc3c(=O)[nH]c(N)nc32)C(=O)Cn2cnc3c(N)ncnc32)C(=O)Cn2cc(C)c(=O)[nH]c2=O)C(=O)Cn2ccc(N)nc2=O)CC(N)=O)c(=O)[nH]c1=O
Drug uptake (CCRF-CEM [13]): 30%

Cc1cn(CC(=O)N(CCN)CC(=O)NCCN(CC(=O)NCCN(CC(=O)NCCN(CC(=O)NCCN(CC(=O)NCCN(CC(=O)NCCN(CC(=O)NCCN(CC(=O)NCCN(CC(=O)NCCN(CC(=O)NCCN(CC(=O)NCCN(CC(=O)NCCN(CC(=O)NCCN(CC(=O)NCCN(CC(=O)NCCN(CC(=O)N[C@@H](CCCCNC(=S)Nc2ccc(-c3c4ccc(=O)cc-4oc4cc(O)ccc34)c(C(=O)O)c2)C(N)=O)C(=O)Cn2cc(C)c(=O)[nH]c2=O)C(=O)Cn2ccc(N)nc2=O)C(=O)Cn2cc(C)c(=O)[nH]c2=O)C(=O)Cn2cnc3c(N)ncnc32)C(=O)Cn2cnc3c(=O)[nH]c(N)nc32)C(=O)Cn2cnc3c(N)ncnc32)C(=O)Cn2ccc(N)nc2=O)C(=O)Cn2cc(C)c(=O)[nH]c2=O)C(=O)Cn2ccc(N)nc2=O)C(=O)Cn2cnc3c(=O)[nH]c(N)nc32)C(=O)Cn2cnc3c(=O)[nH]c(N)nc32)C(=O)Cn2cnc3c(N)ncnc32)C(=O)Cn2ccc(N)nc2=O)C(=O)Cn2ccc(N)nc2=O)C(=O)Cn2ccc(N)nc2=O)c(=O)[nH]c1=O
Drug uptake (CCRF-CEM [14]): Not Active

CO[C@H]1O[C@H](CN)[C@@H](OCCCCCC(=O)NCCN(CC(=O)NCCN(CC(=O)NCCN(CC(=O)NCCN(CC(=O)NCCN(CC(=O)NCCN(CC(=O)NCCN(CC(=O)NCCN(CC(=O)NCCN(CC(=O)NCCN(CC(=O)NCCN(CC(=O)NCCN(CC(=O)NCCN(CC(=O)NCCN(CC(=O)NCCN(CC(=O)NCCN(CC(=O)N[C@@H](CCCCNC(=S)Nc2ccc(-c3c4ccc(=O)cc-4oc4cc(O)ccc34)c(C(=O)O)c2)C(N)=O)C(=O)Cn2cc(C)c(=O)[nH]c2=O)C(=O)Cn2ccc(N)nc2=O)C(=O)Cn2cc(C)c(=O)[nH]c2=O)C(=O)Cn2cnc3c(N)ncnc32)C(=O)Cn2cnc3c(=O)[nH]c(N)nc32)C(=O)Cn2cnc3c(N)ncnc32)C(=O)Cn2ccc(N)nc2=O)C(=O)Cn2cc(C)c(=O)[nH]c2=O)C(=O)Cn2ccc(N)nc2=O)C(=O)Cn2cnc3c(=O)[nH]c(N)nc32)C(=O)Cn2cnc3c(=O)[nH]c(N)nc32)C(=O)Cn2cnc3c(N)ncnc32)C(=O)Cn2ccc(N)nc2=O)C(=O)Cn2ccc(N)nc2=O)C(=O)Cn2ccc(N)nc2=O)C(=O)Cn2cc(C)c(=O)[nH]c2=O)[C@H](O)[C@H]1N
Drug uptake (CCRF-CEM [15]): 85%
Drug uptake (CCRF-CEM [16]): Dose-dependent effect
Drug uptake (CCRF-CEM [17]): Active
viability at 1 µM [18]: > 95%
Drug uptake [19]: Active
Drug uptake (CCRF-CEM [14]): 99%
Drug uptake (CCRF-CEM [20]): Active
Drug uptake (CCRF-CEM [21]): 10%
Drug uptake (CCRF-CEM [22]): 100%
Drug uptake (CCRF-CEM [23]): 90%
Drug uptake (CCRF-CEM [24]): tde
